{"source": "paper PMC12779259", "about": "(Metallomics : integrated biometal science, 2019)", "key": {"[1]": {"tested_on": "methicillin resistant S. aureus strains", "assay": "MIC against clinically isolated MRSA strains", "format": "cell-based, Staphylococcus aureus", "conditions": "5 clinically isolated MRSA strains, 50 μM Cu"}, "[2]": {"assay": "Determination of binding constants by UV/Vis", "conditions": "25 uM HEPES buffer pH 7.2"}, "[3]": {"tested_on": "S. aureus strain LAC carrying pHluorin", "format": "cell-based, Staphylococcus aureus", "conditions": "mildly acidic medium (pH 6.2)"}, "[4]": {"assay": "Toxicity testing on THP-1 monocyte cells", "format": "cell-based, human", "conditions": "human, THP-1 monocytic cells"}, "S. aureus Newman": {"tested_on": "S. aureus Newman", "assay": "Membrane potential, DiOC2", "format": "cell-based, Staphylococcus aureus", "conditions": "within 30 min; 10 μM PZP-915 and/or 50 μM Cu"}, "S. aureus [5]": {"tested_on": "S. aureus", "assay": "MIC determination against S. aureus in RPMI", "format": "cell-based, Staphylococcus aureus", "conditions": "for ^CuMIC (S. aureus): MIC in 50 μM copper supplemented medium"}, "S. aureus [6]": {"tested_on": "S. aureus", "assay": "Time to death assay and bactericidal activity", "format": "cell-based, Staphylococcus aureus", "conditions": "for mode of action (bactericidal vs bacteriostatic): CFU"}, "[7]": {"tested_on": "preformed S. aureus biofilms", "assay": "Biofilm eradication assay", "format": "cell-based, Staphylococcus aureus", "conditions": "preformed S. aureus Newman biofilms, 24 hours treatment"}, "GAPDH": {"molecular_target": "T1, GAPDH (Staphylococcus aureus, UniProt Q6GIL8)", "T1 sequence (Q6GIL8 1-336)": "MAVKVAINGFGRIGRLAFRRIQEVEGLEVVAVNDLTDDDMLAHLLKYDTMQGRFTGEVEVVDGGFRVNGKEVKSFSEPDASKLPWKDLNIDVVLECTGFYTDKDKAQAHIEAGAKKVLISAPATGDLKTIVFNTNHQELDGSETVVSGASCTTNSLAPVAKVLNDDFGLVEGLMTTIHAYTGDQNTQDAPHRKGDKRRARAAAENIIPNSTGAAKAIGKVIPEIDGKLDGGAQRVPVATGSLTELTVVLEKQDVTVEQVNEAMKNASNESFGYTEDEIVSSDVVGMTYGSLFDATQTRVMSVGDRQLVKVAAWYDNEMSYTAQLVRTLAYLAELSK", "assay": "GAPDH activity in lysates of treated bacteria", "format": "cell-based", "conditions": "30 minutes treatment; 50 µM Cu, 10 µM PZP-915, 10 µM 915+50 µM Cu", "summary_of_the_method": "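After the 30 min treatment, bacteria washed to remove extracellular copper, then lysed. GAPDH activity measured in the lysates.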"}, "THP-1 monocytic cells": {"tested_on": "THP-1 monocytic cells", "assay": "Toxicity testing on THP-1 monocyte cells", "format": "cell-based, human", "conditions": "24 h"}}}
{"compound": "Cc1nn2c(=O)cc(Cc3ccccc3)[nH]c2c1-c1ccc(Cl)cc1", "note": "[PZP-915, 5‐benzyl‐3‐(4‐chlorophenyl)‐2‐methyl‐4H,7H‐pyrazolo[1,5‐a]pyrimidin‐7‐one]", "values": [{"measurement": "MIC against MRSA strains in comparison to S. aureus Newman", "setting": "[1]", "result": "no difference"}, {"measurement": "binding constant, 1st order reaction of copper binding", "setting": "[2]", "result": "3.8×10^5 Lmol^−1"}, {"measurement": "binding constant, 2nd order complex with copper", "setting": "[2]", "result": 6.18, "unit": "Lmol^−1"}, {"measurement": "binding constant, 3rd order complex with copper", "setting": "[2]", "result": 47.65, "unit": "Lmol^−1"}, {"measurement": "change of intracellular pH", "setting": "[3]", "result": "no or only a minor impact"}, {"measurement": "IC90 at 24 h", "setting": "[4]", "result": "> 40", "unit": "µM"}, {"measurement": "effect on membrane potential (DiOC2(3) red/green ratio)", "setting": "S. aureus Newman", "result": "decreased the membrane potential, although to a much lesser extent"}, {"measurement": "activity in medium supplemented with both Cu and BCS", "setting": "S. aureus [5]; 50 μM Cu, 500 μM BCS", "result": "about the same as in standard medium"}, {"measurement": "effect of Fe on activity", "setting": "S. aureus [5]; 50 μM Fe supplemented medium", "result": "no effect"}, {"measurement": "improvement of activity by Zn in comparison to standard medium", "setting": "S. aureus [5]; 50 μM Zn supplemented medium", "result": 4, "unit": "fold"}, {"measurement": "impact of BCS addition to standard medium on activity", "setting": "S. aureus [5]; 500 μM BCS, no Cu supplementation", "result": "no impact"}, {"measurement": "^CuMIC (S. aureus)", "setting": "S. aureus [5]", "result": 0.6, "unit": "µM"}, {"measurement": "MIC", "setting": "S. aureus [5]; Staphylococcus aureus, read-out: MIC (S. aureus)", "result": 5, "unit": "µM"}, {"measurement": "time to achieve complete inhibition of growth", "setting": "S. aureus [6]; 0.6 µM PZP-915 in the presence of 50 µM Cu", "result": 2, "unit": "h"}, {"measurement": "recoverable viable bacteria", "setting": "S. aureus [6]; 24h treatment, 50 μM Cu added, consistent with bactericidal activity", "result": "no viable cells could be recovered"}, {"measurement": "mode of action (bactericidal vs bacteriostatic)", "setting": "S. aureus [6]; 24h treatment, presence of 50 μM Zn", "result": "bacteriostatic"}, {"measurement": "mode of action (bactericidal vs bacteriostatic)", "setting": "S. aureus [6]; 24h treatment, standard medium, absence of Cu", "result": "bacteriostatic"}, {"measurement": "Cu concentration required to display similar potency", "setting": "S. aureus [6]; dose-matrix, 0.6 µM PZP-915", "result": 50, "unit": "µM"}, {"measurement": "Cu concentration required to exert potent antibacterial properties", "setting": "S. aureus [6]; dose-matrix, 10 µM PZP-915", "result": 1.25, "unit": "µM"}, {"measurement": "concentration for complete eradication of S. aureus in biofilms", "setting": "[7]", "result": 0.6, "unit": "µM"}, {"measurement": "GAPDH activity in cell lysates", "setting": "GAPDH", "result": "did not alter GAPDH activity"}]}
{"compound": "Carbonyl cyanide m-chlorophenyl hydrazine [CCCP, reference compound]", "values": [{"measurement": "change of intracellular pH", "setting": "[3]", "result": "almost instantaneous pH drop"}]}
{"compound": "Iron", "values": [{"measurement": "concentration up to which no toxicity to S. aureus was observed", "setting": "S. aureus [5]; metal alone", "result": "> 3.2", "unit": "mM"}]}
{"compound": "CNC(=S)NN=CC=NNC(=S)NC", "note": "[GTSM]", "values": [{"measurement": "^CuIC90 (THP1)", "setting": "THP-1 monocytic cells; IC90 in the presence of 25 μM copper", "result": 0.15, "unit": "µM"}, {"measurement": "IC90", "setting": "THP-1 monocytic cells; read-out: IC90 (THP1), 90% inhibition relative to untreated controls, no Cu", "result": "> 10", "unit": "µM"}, {"measurement": "^CuMIC (S. aureus)", "setting": "S. aureus [5]", "result": 0.3, "unit": "µM"}]}
